From ChEMBL document CHEMBL3352730, “Synthesis and effects on cell viability of flavonols and 3-methyl ether derivatives on human leukemia cells” (Eur J Med Chem, 2014)
The source made the active and inactive calls. The rule behind the calls is not given here.

Key:
HL-60 [1] = test: Induction of cell cycle arrest in human HL60 cells assessed as accumulation at G1 phase at 3 uM after 12 hrs by propidium iodide staining based flow cytometry (reference value: 57.2 +/- 0.9%); assay type: functional
HL-60 [2] = test: Induction of cell cycle arrest in human HL60 cells assessed as accumulation at G1 phase at 1 uM after 12 hrs by propidium iodide staining based flow cytometry (reference value: 57.2 +/- 0.9%); assay type: functional
U-937 [3] = test: Induction of cell cycle arrest in human U937 cells assessed as accumulation at S phase at 3 uM after 12 hrs by propidium iodide staining based flow cytometry (reference value: 20.5 +/- 0.8%); assay type: functional
U-937 [4] = test: Induction of cell cycle arrest in human U937 cells assessed as accumulation at subG1 phase at 10 uM after 12 hrs by propidium iodide staining based flow cytometry (reference value: 4.6 +/- 0.9%); assay type: functional
HL-60 [5] = test: Induction of cell cycle arrest in human HL60 cells assessed as accumulation at S phase at 3 uM after 12 hrs by propidium iodide staining based flow cytometry (reference value: 14.7 +/- 0.3%); assay type: functional
HL-60 [6] = test: Induction of cell cycle arrest in human HL60 cells assessed as accumulation at G1 phase at 10 uM after 24 hrs by propidium iodide staining based flow cytometry (reference value: 53 +/- 1.1%); assay type: functional
U-937 [7] = test: Cytotoxicity against human U937 cells at 30 uM incubated for 24 hrs followed of 0.5 ug/mL TRAIL exposure for 24 hrs by MTT assay; assay type: functional, cell-based
Method in brief: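 U937 cells, MTT viability read-out. One arm received TRAIL at 0.5 µg/mL together with compound at 30 µM for 48 h. The other arm had compound for 24 h, then TRAIL for 24 h. Three independent experiments, each in triplicate.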

U-937 [8] = test: Induction of cell cycle arrest in human U937 cells assessed as accumulation at G1 phase at 10 uM after 48 hrs by propidium iodide staining based flow cytometry (reference value: 51.9 +/- 0.9%); assay type: functional
HL-60 [9] = test: Reduction in Bid expression in human HL60 cells by Western blotting method; assay type: functional, cell-based
Method in brief: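 Cells (HL-60, Molt-3 or U937) were incubated with increasing concentrations of compound and harvested at 24 h. Cell lysates were then immunoblotted for Bid and other Bcl-2 family members.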

HL-60 [10] = test: Induction of cell cycle arrest in human HL60 cells assessed as accumulation at S phase at 3 uM after 48 hrs by propidium iodide staining based flow cytometry (reference value: 15.3 +/- 0.1%); assay type: functional
U-937 [11] = test: Induction of apoptosis in human U937 cells assessed as pro-caspase-4 processing by Western blotting method; assay type: functional, cell-based
Method in brief: (§1)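 Cells were exposed to a range of compound concentrations and harvested at 24 h. Lysates were immunoblotted for caspase proforms and cleaved forms, and for Bcl-2 family proteins.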

MOLT-3 [12] = test: Induction of apoptosis in human MOLT3 cells assessed as pro-caspase-8 cleavage by Western blotting method; assay type: functional, cell-based; method in brief: as §1
U-937 [13] = test: Induction of apoptosis in human U937 cells assessed as increase in caspase 3/7 activity using DEVD-pNA substrate at 10 uM after 24 hrs; assay type: functional, cell-based
Method in brief: (§2)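 Cells were given 10 µM for 24 h. Lysates were assayed for cleavage of DEVD-pNA (caspase-3/7), IETD-pNA (caspase-8) and LEHD-pNA (caspase-9). Results are expressed as fold over control, from three independent experiments in triplicate.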

HL-60 [14] = test: Induction of apoptosis in human HL60 cells assessed as pro-caspase-8 cleavage by Western blotting method; assay type: functional, cell-based; method in brief: as §1
U-937 [15] = test: Increase in DR4 expression in human U937 cells at 10 30 uM after 24 hrs by immunoblotting method; assay type: functional, cell-based
Method in brief: (§3)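 HL-60 and U937 cells were treated with increasing concentrations for 24 h. Lysates were immunoblotted for TRAIL, DR4 and DR5.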

U-937 [16] = test: Induction of cell cycle arrest in human U937 cells assessed as accumulation at G1 phase at 3 uM after 48 hrs by propidium iodide staining based flow cytometry (reference value: 51.9 +/- 0.9%); assay type: functional
U-937 [17] = test: Induction of apoptosis in human U937 cells assessed as pro-caspase-9 processing at 3 and 10 uM after 6 to 24 hrs by immunoblotting method; assay type: functional, cell-based
Method in brief: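 Kinetic and dose-response experiment: cells were treated with the indicated concentrations and harvested at the indicated times. Pro-caspase-8 and -9 cleavage was detected by immunoblotting with antibodies that bind both the proenzyme and the cleaved fragments.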

HL-60 [18] = test: Induction of cell cycle arrest in human HL60 cells assessed as accumulation at subG1 phase at 10 uM after 12 hrs by propidium iodide staining based flow cytometry (reference value: 6.1 +/- 0.5%); assay type: functional
MOLT-3 [19] = test: Effect on Bcl-2 expression in human MOLT3 cells by Western blotting method; assay type: functional, cell-based; method in brief: as §1
HL-60 [20] = test: Induction of cell cycle arrest in human HL60 cells assessed as accumulation at S phase at 1 uM after 12 hrs by propidium iodide staining based flow cytometry (reference value: 14.7 +/- 0.3%); assay type: functional
HL-60 [21] = test: Induction of apoptosis in human HL60 cells assessed as increase in caspase 3/7 activity DEVD-pNA substrate at 10 uM after 24 hrs; assay type: functional; method in brief: as §2
HL-60 [22] = test: Induction of cell cycle arrest in human HL60 cells assessed as accumulation at subG1 phase at 3 uM after 48 hrs by propidium iodide staining based flow cytometry (reference value: 3.7 +/- 0.1%); assay type: functional
MOLT-3 [23] = test: Effect on Bax expression in human MOLT3 cells by Western blotting method; assay type: functional, cell-based; method in brief: as §1
HL-60 [24] = test: Increase in TRAIL expression in human HL60 cells at 10 30 uM after 24 hrs by immunoblotting method; assay type: functional, cell-based; method in brief: as §3
HL-60 [25] = test: Induction of apoptosis in human HL60 cells in presence of 10 uM MEK1/2 inhibitor PD98059 after 24 hrs by propidium iodide staining based flow cytometry; assay type: functional
U-937 [26] = test: Increase in TRAIL expression in human U937 cells at 10 30 uM after 24 hrs by immunoblotting method; assay type: functional, cell-based; method in brief: as §3
HL-60 [27] = test: Induction of apoptosis in human HL60 cells in presence of 10 uM MEK1/2 inhibitor U0126 after 24 hrs by propidium iodide staining based flow cytometry; assay type: functional
HL-60 [28] = test: Induction of cell cycle arrest in human HL60 cells assessed as accumulation at subG1 phase at 10 uM after 48 hrs by propidium iodide staining based flow cytometry (reference value: 3.7 +/- 0.1%); assay type: functional
HL-60 [29] = test: Induction of apoptosis in human HL60 cells at 30 uM after 24 hrs by propidium iodide staining based flow cytometry (reference value: 3.8 +/- 0.6%); assay type: functional
U-937 [30] = test: Induction of cell cycle arrest in human U937 cells assessed as accumulation at G1 phase at 10 uM after 12 hrs by propidium iodide staining based flow cytometry (reference value: 45.8 +/- 0.8%); assay type: functional
U-937 [31] = test: Induction of cell cycle arrest in human U937 cells assessed as accumulation at G2/M phase at 1 uM after 12 hrs by propidium iodide staining based flow cytometry (reference value: 24.2 +/- 1.2%); assay type: functional
HL-60 [32] = test: Induction of cell cycle arrest in human HL60 cells assessed as accumulation at G2/M phase at 3 uM after 12 hrs by propidium iodide staining based flow cytometry (reference value: 18.5 +/- 0.5%); assay type: functional

O=c1c(O)c(-c2ccc(Br)cc2)oc2ccccc12
Activity (HL-60 [1]): 56.7%
Activity (HL-60 [2]): 56.2%
Activity (U-937 [3]): 22.4%
Activity (U-937 [4]): 4.3%
Activity (HL-60 [5]): 14.8%
Activity (HL-60 [6]): 37.3%
Activity (U-937 [7]): Active
Activity (U-937 [8]): 41.4%
Activity (HL-60 [9]): Active
Activity (HL-60 [10]): 22.1%
Activity (U-937 [11]): Active
Activity (MOLT-3 [12]): Active
Activity (U-937 [13]): Active
Activity (HL-60 [14]): Active
Activity (U-937 [15]): Active
Activity (U-937 [16]): 38.5%
Activity (U-937 [17]): Active
Activity (HL-60 [18]): 8.9%
Activity (MOLT-3 [19]): inactive
Activity (HL-60 [20]): 15.6%
fold change (FC) (HL-60 [21]): 4.5
Activity (HL-60 [22]): 14.3%
Activity (MOLT-3 [23]): inactive
Activity (HL-60 [24]): Active
fold change (FC) (HL-60 [25]): 2
Activity (U-937 [26]): Active
fold change (FC) (HL-60 [27]): 2
Activity (HL-60 [28]): 56.7%
Activity (HL-60 [29]): 51.8%
Activity (U-937 [30]): 47.6%
Activity (U-937 [31]): 25.1%
Activity (HL-60 [32]): 18.2%
